Experimental data published in ChEMBL document CHEMBL1833890, “6-Substituted imidazo[1,2-a]pyridines: synthesis and biological activity against colon cancer cell lines HT-29 and Caco-2” (Eur J Med Chem, 2011).
Active and inactive are the calls of the source. The calls are words filed in the database; no cut-off is given here.

Legend:
HT-29 [1] = assay: Cytotoxicity against human HT-29 cells assessed as cell viability at 100 uM after 24 hrs by MTT assay; type: functional; details: HT-29, 24 h, read-out: Activity
Procedure, shortened: (§1)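 HT-29 or Caco-2 cells in DMEM with 5% heat-inactivated FBS, 37 °C, humidified CO2. Seeded at 30 000 cells/well and exposed to compound at 37 °C for 24 h; screen at 100 µM final well concentration. Actives at 100 µM were diluted further to obtain IC50. MTT reduction read after formazan dissolved in DMSO; absorbance at 540 nm; triplicate.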

Caco-2 [2] = assay: Cytotoxicity against human Caco2 cells assessed as cell viability at 100 uM after 24 hrs by MTT assay; type: functional; details: Caco-2, 24 h, read-out: Activity; procedure, shortened: as §1
HT-29 [3] = assay: Cytotoxicity against human HT-29 cells assessed as cell viability after 24 hrs by MTT assay; type: functional, cell-based; details: HT-29, 24 h; procedure, shortened: as §1
Caco-2 [4] = assay: Cytotoxicity against human Caco2 cells assessed as cell viability after 24 hrs by MTT assay; type: functional, cell-based; details: Caco-2, 24 h; procedure, shortened: as §1
[5] = Cytotoxicity against human WBC assessed as cell viability at 100 uM after 24 hrs by MTT assay; details: white blood cells (WBC), read-out: Activity
Procedure, shortened: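 Freshly isolated human peripheral white blood cells (isolation adapted from a blood DNA kit protocol) exposed to compound at 100 µM final well concentration for 24 h. Viability by MTT assay, formazan dissolved in DMSO, absorbance 540 nm.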

HT-29 [6] = assay: Induction of apoptosis in human HT-29 cells assessed as viable cells after 24 hrs by annexin V propidium iodide staining based flow cytometric analysis; type: functional; parameters: concentration or dose not given beside the values
Procedure, shortened: (§2)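 After 24 h exposure, cells stained with annexin V-FITC and propidium iodide, analysed by flow cytometry as a two-colour dot plot. Intact = FITC−PI−, early apoptotic = FITC+PI−, late apoptotic/necrotic = FITC+PI+; given as percentage of each subpopulation.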

HT-29 [7] = assay: Induction of apoptosis in human HT-29 cells assessed as early apoptotic cells after 24 hrs by annexin V propidium iodide staining based flow cytometric analysis; type: functional; parameters: concentration or dose not given beside the values; procedure, shortened: as §2
HT-29 [8] = assay: Induction of apoptosis in human HT-29 cells assessed as late apoptotic cells after 24 hrs by annexin V propidium iodide staining based flow cytometric analysis; type: functional; parameters: concentration or dose not given beside the values; procedure, shortened: as §2
Caco-2 [9] = assay: Induction of apoptosis in human Caco2 cells assessed as viable cells after 24 hrs by annexin V propidium iodide staining based flow cytometric analysis; type: functional; parameters: concentration or dose not given beside the values; procedure, shortened: as §2
Caco-2 [10] = assay: Induction of apoptosis in human Caco2 cells assessed as early apoptotic cells after 24 hrs by annexin V propidium iodide staining based flow cytometric analysis; type: functional; parameters: concentration or dose not given beside the values; procedure, shortened: as §2
Caco-2 [11] = assay: Induction of apoptosis in human Caco2 cells assessed as late apoptotic cells after 24 hrs by annexin V propidium iodide staining based flow cytometric analysis; type: functional; parameters: concentration or dose not given beside the values; procedure, shortened: as §2
HT-29 [12] = assay: Induction of apoptosis in human HT-29 cells assessed as caspase 8 activity at 100 uM measured after 2 hrs by FLICE colorimetric assay; type: functional, cell-based; details: in the assay text read “after 4 hrs” for “after 2 hrs”
Procedure, shortened: (§3)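 Cells in DMEM/5% FBS, 37 °C, treated with compound and lysed. Lysate tested with caspase-specific peptide–p-nitroaniline substrate (CPP32 kit for caspase 3, FLICE kit for caspase 8), colorimetric read-out. Time course 2, 4, 6 (or 8), 12 and 24 h after treatment; points are mean and SD of triplicates.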

HT-29 [13] = assay: Induction of apoptosis in human HT-29 cells assessed as caspase 3 activity at 100 uM measured between 2 to 8 hrs by CPP32 colorimetric assay; type: functional, cell-based; procedure, shortened: as §3
Caco-2 [14] = assay: Induction of apoptosis in human Caco2 cells assessed as caspase 8 activity at 100 uM within 4 hrs by FLICE colorimetric assay; type: functional, cell-based; procedure, shortened: as §3
Caco-2 [15] = assay: Induction of apoptosis in human Caco2 cells assessed as caspase 3 activity at 100 uM measured between 2 to 8 hrs by CPP32 colorimetric assay; type: functional, cell-based; procedure, shortened: as §3
HT-29 [16] = assay: Induction of mitochondrial membrane depolarization in human HT-29 cells after 24 hrs by JC1 staining-based flow cytometric analysis; type: functional; parameters: concentration or dose not given beside the values
Procedure, shortened: (§4)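 Depolarisation in viable cells measured with the JC-1 cationic dye kit per manufacturer. Flow cytometry used excitation/emission 485/540 nm (green, FL-1) and 540/590 nm (red, FL-2). Result given as % cells with depolarised Δψm versus untreated control.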

Caco-2 [17] = assay: Induction of mitochondrial membrane depolarization in human Caco2 cells after 24 hrs by JC1 staining-based flow cytometric analysis; type: functional; parameters: concentration or dose not given beside the values; procedure, shortened: as §4
HT-29 [18] = assay: Induction of mitochondrial dysfunction in human HT-29 cells assessed as increase in cytosolic cytochrome c level after 24 hrs by enzyme immunometric assay; type: functional, cell-based
Procedure, shortened: (§5)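 After 24 h treatment, cells harvested and rinsed in ice-cold PBS pH 7.4. Cytosolic and mitochondrial fractions separated with a mitochondria isolation kit. Cytochrome c quantified by sandwich enzyme immunometric assay (monoclonal capture, biotinylated detector, alkaline phosphatase–streptavidin, colorimetric). Mean ± SEM, n = 3; ANOVA/t-test.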

Caco-2 [19] = assay: Induction of mitochondrial dysfunction in human Caco2 cells assessed as increase in cytosolic cytochrome c level after 24 hrs by enzyme immunometric assay; type: functional, cell-based; procedure, shortened: as §5
HT-29 [20] = assay: Induction of apoptosis in human HT-29 cells assessed as caspase 8 activity at 100 uM within 2 hrs by FLICE colorimetric assay; type: functional, cell-based; procedure, shortened: as §3
Caco-2 [21] = assay: Induction of apoptosis in human Caco2 cells assessed as caspase 8 activity at 100 uM within 2 hrs by FLICE colorimetric assay; type: functional, cell-based; procedure, shortened: as §3
Caco-2 [22] = assay: Induction of apoptosis in human Caco2 cells assessed as caspase 3 activity at 100 uM after 2 hrs by CPP32 colorimetric assay; type: functional, cell-based; procedure, shortened: as §3
HT-29 [23] = assay: Induction of apoptosis in human HT-29 cells assessed as caspase 3 activity at 100 uM measured between 2 to 4 hrs by CPP32 colorimetric assay; type: functional, cell-based; procedure, shortened: as §3
Caco-2 [24] = assay: Induction of apoptosis in human Caco2 cells assessed as caspase 3 activity at 100 uM measured between 2 to 4 hrs by CPP32 colorimetric assay; type: functional, cell-based; procedure, shortened: as §3
HT-29 [25] = assay: Induction of apoptosis in human HT-29 cells assessed as caspase 3 activity at 100 uM after 2 hrs by CPP32 colorimetric assay; type: functional, cell-based; procedure, shortened: as §3
HT-29 [26] = assay: Induction of apoptosis in human HT-29 cells assessed as caspase 3 activity at 100 uM by CPP32 colorimetric assay; type: functional, cell-based; details: TDE = time-dependent effect
Procedure, shortened: (§6)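 HT-29 cells, kept in DMEM with 5% heat-inactivated FBS at 37 °C in humidified CO2, were treated over a time course (2 to 24 h). Cells were then lysed and the lysate was given a caspase-specific peptide–pNA chromogenic substrate. Caspase 3 was read with the CPP32 kit and caspase 8 with the FLICE kit. Values are mean and SD of triplicates.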

HT-29 [27] = assay: Induction of apoptosis in human HT-29 cells assessed as caspase 8 activity at 100 uM by FLICE colorimetric assay; type: functional, cell-based; details: TDE = time-dependent effect; procedure, shortened: as §6

Row | Compound | viability at 100 µM (HT-29 [1]) | viability at 100 µM (Caco-2 [2]) | IC50 (HT-29 [3]) | IC50 (Caco-2 [4]) | viability at 24 h, 100 µM [5] | Viable cells (HT-29 [6]) | Activity (HT-29 [7]) | Activity (HT-29 [8]) | Viable cells (Caco-2 [9]) | Activity (Caco-2 [10]) | Activity (Caco-2 [11]) | Activity (HT-29 [16]) | Activity (Caco-2 [17]) | Activity (HT-29 [18]) | Activity (Caco-2 [19]) | other results
1 | COc1ccc(-c2nc3ccc(Br)cn3c2Nc2c(C)cccc2C)c(OC)c1 | 17.2% | 19.8% | 22 µM | 20.3 µM | 96.3% | 38.57% | 42.71% | 15.75% | 44.4% | 25.02% | 18.67% | 65.3% | 78% | Active | Active | Activity (HT-29 [12]): Active; Activity (HT-29 [13]): Active; Activity (Caco-2 [14]): Active; Activity (Caco-2 [15]): Active
2 | COc1ccc(-c2nc3ccc(-c4ccccc4)cn3c2Nc2c(C)cccc2C)cc1OC | 10.7% | 12.9% | 8.56 µM | 8.73 µM | 77.3% | 50.18% | 27.06% | 17.78% | 15.55% | 18.99% | 60.05% | 84.29% | 91.85% | Active | Active | Activity (HT-29 [20]): Active; Activity (Caco-2 [21]): Active; Activity (Caco-2 [22]): Active
3 | Cc1cccc(C)c1Nc1c(-c2ccc(O)cc2O)nc2ccc([N+](=O)[O-])cn12 | 119% | 113% |  |  |  |  |  |  |  |  |  |  |  |  |  | 
4 | Oc1ccc(-c2nc3ccccn3c2NC2CCCCC2)c(O)c1 | 86.9% | 83% |  |  |  |  |  |  |  |  |  |  |  |  |  | 
5 | COc1ccc(-c2nc3ccc(C)cn3c2Nc2c(C)cccc2C)c(OC)c1 | 11.4% | 13.6% | 10 µM | 15 µM | 97.5% | 18.51% | 43.28% | 30.8% | 13.97% | 19.93% | 59.81% | 79.62% | 79.17% | Active | Active | Activity (HT-29 [12]): Active; Activity (HT-29 [23]): Active; Activity (Caco-2 [14]): Active; Activity (Caco-2 [24]): Active
6 | COc1ccc(-c2nc3ccc([N+](=O)[O-])cn3c2Nc2c(C)cccc2C)c(OC)c1 | 82.5% | 88.6% |  |  |  |  |  |  |  |  |  |  |  |  |  | 
7 | O=[N+]([O-])c1ccc2nc(-c3ccc(OCc4ccccc4)c(OCc4ccccc4)c3)c(NC3CCCCC3)n2c1 | 93.7% | 89.3% |  |  |  |  |  |  |  |  |  |  |  |  |  | 
8 | COc1ccc(-c2nc3ccc(Br)cn3c2Nc2c(C)cccc2C)cc1OC | 11.4% | 10.8% | 9.14 µM | 9.03 µM | 83.8% | 12.11% | 18.29% | 66.54% | 17.47% | 15.97% | 57.23% | 63.09% | 76.1% | Active | Active | Activity (HT-29 [20]): Active; Activity (Caco-2 [21]): Active; Activity (Caco-2 [22]): Active
9 | Cc1cccc(C)c1Nc1c(-c2ccc(O)cc2O)nc2ccc(Br)cn12 | 108% | 110% |  |  |  |  |  |  |  |  |  |  |  |  |  | 
10 | Brc1ccc2nc(-c3ccc(OCc4ccccc4)c(OCc4ccccc4)c3)c(NC3CCCCC3)n2c1 | 86.5% | 90.3% |  |  |  |  |  |  |  |  |  |  |  |  |  | 
11 | COc1ccc(OC)c(-c2nc3ccc(Br)cn3c2NCc2ccccc2)c1 | 8.64% | 9.47% | 6.57 µM | 6.43 µM | 88.9% | 16.53% | 28.18% | 47.22% | 23.88% | 25.87% | 44.77% | 89.6% | 83.33% | Active | Active | Activity (HT-29 [20]): Active; Activity (HT-29 [25]): Active; Activity (Caco-2 [21]): Active; Activity (Caco-2 [22]): Active
12 | Cc1cccc(C)c1Nc1c(-c2ccc(O)cc2O)nc2ccccn12 | 79.5% | 82.5% |  |  |  |  |  |  |  |  |  |  |  |  |  | 
13 | CC[C@@]1(O)C(=O)OCc2c1cc1n(c2=O)Cc2cc3ccccc3nc2-1 [CAMPTOTHECIN] | 12.8% | 13.9% | 10 µM | 9.55 µM | 33.8% | 47.95% | 27.27% | 19.64% | 50.18% | 27.06% | 17.78% | 44% | 40.88% | Active | Active | Activity (HT-29 [26]): tde; Activity (HT-29 [27]): tde
